Laboratory results as given in ChEMBL document CHEMBL3616466, “Pyrazolo[3,4-h]quinolines promising photosensitizing agents in the treatment of cancer” (Eur J Med Chem, 2015).

Columns and labels:
Format in all cases: functional
Jurkat [1] = experiment: Photocytotoxicity against human Jurkat cells assessed as growth inhibition at 2.5 J/cm'2 irradiation for 30 mins followed by drug treated for 72 hrs by MTT assay; settings: light or radiation study
Summary of the method: (§1)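 Cells seeded at 5 × 10³ per well and pre-incubated 24 h. Drug dilutions in HBSS (pH 7.2, from DMSO stock) added for 30 min at 37 °C, then UV-A irradiation at the stated dose. Drug solution then replaced with culture medium and plates incubated 72 h. Viability by MTT; GI50 from concentration series.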

Jurkat [2] = experiment: Photocytotoxicity against human Jurkat cells assessed as growth inhibition at 1.25 J/cm'2 irradiation for 30 mins followed by drug treated for 72 hrs by MTT assay; settings: light or radiation study; summary of the method: as §1
HL-60 [3] = experiment: Photocytotoxicity against human HL60 cells assessed as growth inhibition at 2.5 J/cm'2 irradiation for 30 mins followed by drug treated for 72 hrs by MTT assay; settings: HL-60, light or radiation study; summary of the method: as §1
HL-60 [4] = experiment: Photocytotoxicity against human HL60 cells assessed as growth inhibition at 1.25 J/cm'2 irradiation for 30 mins followed by drug treated for 72 hrs by MTT assay; settings: HL-60, light or radiation study; summary of the method: as §1
MCF7 [5] = experiment: Photocytotoxicity against human MCF7 cells assessed as growth inhibition at 3.75 J/cm'2 irradiation for 30 mins followed by drug treated for 72 hrs by MTT assay; settings: MCF7, light or radiation study; summary of the method: as §1
MCF7 [6] = experiment: Photocytotoxicity against human MCF7 cells assessed as growth inhibition at 2.5 J/cm'2 irradiation for 30 mins followed by drug treated for 72 hrs by MTT assay; settings: MCF7, light or radiation study; summary of the method: as §1
A549 [7] = experiment: Photocytotoxicity against human A549 cells assessed as growth inhibition at 3.75 J/cm'2 irradiation for 30 mins followed by drug treated for 72 hrs by MTT assay; settings: A549, light or radiation study; summary of the method: as §1
A549 [8] = experiment: Photocytotoxicity against human A549 cells assessed as growth inhibition at 2.5 J/cm'2 irradiation for 30 mins followed by drug treated for 72 hrs by MTT assay; settings: A549, light or radiation study; summary of the method: as §1
LoVo [9] = experiment: Photocytotoxicity against human LoVo cells assessed as growth inhibition at 3.75 J/cm'2 irradiation for 30 mins followed by drug treated for 72 hrs by MTT assay; settings: light or radiation study; summary of the method: as §1
LoVo [10] = experiment: Photocytotoxicity against human LoVo cells assessed as growth inhibition at 2.5 J/cm'2 irradiation for 30 mins followed by drug treated for 72 hrs by MTT assay; settings: light or radiation study; summary of the method: as §1
Jurkat [11] = experiment: Cytotoxicity against human Jurkat cells assessed as growth inhibition after 72 hrs by MTT assay
HL-60 [12] = experiment: Cytotoxicity against human HL60 cells assessed as growth inhibition after 72 hrs by MTT assay; settings: HL-60, 72 h
A549 [13] = experiment: Cytotoxicity against human A549 cells assessed as growth inhibition after 72 hrs by MTT assay; settings: A549, 72 h
Summary of the method: (§2)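 Cells (5 × 10³ per well) pre-incubated 24 h at 37 °C, 5% CO₂, then exposed in the dark to serial concentrations diluted from DMSO stock into complete medium for 72 h at 37 °C. Viability read by MTT; GI50 derived. LoVo in Ham's F-12, MCF-7 and A-549 in DMEM, all with 10% FBS and penicillin/streptomycin.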

MCF7 [14] = experiment: Cytotoxicity against human MCF7 cells assessed as growth inhibition after 72 hrs by MTT assay; settings: MCF7, 72 h; summary of the method: as §2
LoVo [15] = experiment: Cytotoxicity against human LoVo cells assessed as growth inhibition after 72 hrs by MTT assay; summary of the method: as §2

| Compound | GI50 (Jurkat [1]) | GI50 (Jurkat [2]) | GI50 (HL-60 [3]) | GI50 (HL-60 [4]) | GI50 (MCF7 [5]) | GI50 (MCF7 [6]) | GI50 (A549 [7]) | GI50 (A549 [8]) | GI50 (LoVo [9]) | GI50 (LoVo [10]) | GI50 (Jurkat [11]) | GI50 (HL-60 [12]) | GI50 (A549 [13]) | GI50 (MCF7 [14]) | GI50 (LoVo [15]) |
| --- | --- | --- | --- | --- | --- | --- | --- | --- | --- | --- | --- | --- | --- | --- | --- |
| CCOC(=O)c1cc2c(n(C)c1=O)-c1cnn(-c3ccc(Cl)cc3)c1CC2 | > 20 µM | > 20 µM | 7.67 µM | > 20 µM | > 20 µM | > 20 µM | > 20 µM | > 20 µM | > 20 µM | > 20 µM | – | – | – | – | – |
| COc1ccc(-n2ncc3c2CCc2cc(S(=O)(=O)c4ccccc4)c(=O)n(Cc4ccccc4)c2-3)cc1 | > 20 µM | > 20 µM | > 20 µM | > 20 µM | > 20 µM | > 20 µM | > 20 µM | > 20 µM | 4.12 µM | > 20 µM | – | – | – | – | – |
| O=c1[nH]c2c(cc1S(=O)(=O)c1ccccc1)CCc1c-2cnn1-c1cccc(Cl)c1 | > 20 µM | > 20 µM | > 20 µM | > 20 µM | > 20 µM | > 20 µM | 9.53 µM | 14.1 µM | > 20 µM | > 20 µM | 4.55 µM | > 20 µM | 6.41 µM | > 20 µM | > 20 µM |
| Cn1c2c(cc(S(=O)(=O)c3ccccc3)c1=O)CCc1c-2cnn1-c1ccccc1 | 6.99 µM | > 20 µM | > 20 µM | > 20 µM | > 20 µM | > 20 µM | > 20 µM | > 20 µM | > 20 µM | > 20 µM | – | – | – | – | – |
| Cn1c2c(cc(S(=O)(=O)c3ccccc3)c1=O)CCc1c-2cnn1Cc1ccccc1 | 5.67 µM | > 20 µM | 6.79 µM | > 20 µM | > 20 µM | > 20 µM | > 20 µM | > 20 µM | 13 µM | > 20 µM | – | – | – | – | – |
| Cn1c2c(cc(S(=O)(=O)c3ccccc3)c1=O)CCc1c-2cnn1-c1ccccc1Cl | 5.21 µM | > 20 µM | 4.82 µM | 11.5 µM | 12.6 µM | > 20 µM | 13 µM | > 20 µM | 13.1 µM | > 20 µM | – | – | – | – | – |
| COc1ccc(-n2ncc3c2CCc2cc(S(=O)(=O)c4ccccc4)c(=O)n(C)c2-3)cc1 | 6.68 µM | > 20 µM | 7.65 µM | > 20 µM | > 20 µM | > 20 µM | > 20 µM | > 20 µM | > 20 µM | > 20 µM | – | – | – | – | – |
| COc1ccc(-n2ncc3c2CCc2cc(S(=O)(=O)c4ccccc4)c(=O)[nH]c2-3)cc1 | – | – | – | – | – | – | – | – | – | – | > 20 µM | > 20 µM | 4.04 µM | 8.54 µM | > 20 µM |
| Cn1c2c(cc(S(=O)(=O)c3ccccc3)c1=O)CCc1c-2cnn1-c1cccc(Cl)c1 | 2.81 µM | > 20 µM | 2.44 µM | > 20 µM | 9.01 µM | 12.7 µM | 8.4 µM | > 20 µM | 7.54 µM | 13.1 µM | 11.3 µM | > 20 µM | > 20 µM | > 20 µM | > 20 µM |
| COc1nc2c(cc1S(=O)(=O)c1ccccc1)CCc1c-2cnn1Cc1ccccc1 | 1.4 µM | 2.48 µM | 1.3 µM | 3.83 µM | 3.05 µM | 4 µM | 5.74 µM | 10.4 µM | 1.41 µM | 5.32 µM | 8.43 µM | 6.1 µM | > 20 µM | > 20 µM | > 20 µM |
| O=c1[nH]c2c(cc1S(=O)(=O)c1ccccc1)CCc1c-2cnn1-c1ccc(Cl)cc1 | – | – | – | – | – | – | – | – | – | – | > 20 µM | > 20 µM | 6.25 µM | 11.2 µM | > 20 µM |
| COc1ccc(-n2ncc3c4[nH]c(=O)c(S(=O)(=O)c5ccccc5)cc4ccc32)cc1 | > 20 µM | > 20 µM | > 20 µM | > 20 µM | > 20 µM | > 20 µM | 4.26 µM | 5.39 µM | > 20 µM | > 20 µM | > 20 µM | > 20 µM | 6.56 µM | 8.36 µM | > 20 µM |
| COc1ccc(-n2ncc3c4nc(OC)c(S(=O)(=O)c5ccccc5)cc4ccc32)cc1 | 0.54 µM | 1.5 µM | 0.76 µM | 0.99 µM | 0.59 µM | 1.23 µM | 0.09 µM | 0.35 µM | 0.16 µM | 0.42 µM | > 20 µM | > 20 µM | > 20 µM | 16.2 µM | > 20 µM |
| CCOC(=O)c1cc2c(nc1OC)-c1cnn(-c3ccc(OC)cc3)c1CC2 | 6.43 µM | 9.93 µM | 4.69 µM | 7.71 µM | > 20 µM | > 20 µM | 4.67 µM | 6.99 µM | 4.3 µM | 5.81 µM | – | – | – | – | – |
| COc1nc2c(ccc3c2cnn3-c2ccc(Cl)cc2)cc1S(=O)(=O)c1ccccc1 | 0.96 µM | 4.23 µM | 1.2 µM | 2.16 µM | 3.23 µM | 5.36 µM | 0.75 µM | 3.09 µM | 0.71 µM | 1.43 µM | > 20 µM | > 20 µM | 4.6 µM | 7.51 µM | > 20 µM |
| O=c1ccc2ccc3occc3c2o1 [ANGELICIN] | 1 µM | – | 1.2 µM | – | 1.5 µM | 4.42 µM | – | – | 1.11 µM | 4 µM | – | – | – | – | – |
| COc1nc2c(cc1S(=O)(=O)c1ccccc1)CCc1c-2cnn1C | 12.7 µM | > 20 µM | 9.79 µM | > 20 µM | > 20 µM | > 20 µM | > 20 µM | > 20 µM | > 20 µM | > 20 µM | – | – | – | – | – |
| O=c1[nH]c2c(cc1S(=O)(=O)c1ccccc1)CCc1c-2cnn1Cc1ccccc1 | 6.88 µM | > 20 µM | 5.06 µM | > 20 µM | > 20 µM | > 20 µM | > 20 µM | > 20 µM | 14.5 µM | > 20 µM | – | – | – | – | – |
| CCOC(=O)c1cc2c(nc1OC)-c1cnn(-c3ccc(Cl)cc3)c1CC2 | 1.81 µM | 4.47 µM | 1.71 µM | 5.38 µM | > 20 µM | > 20 µM | 2.3 µM | 3.68 µM | 1.13 µM | 2.79 µM | – | – | – | – | – |
| O=c1[nH]c2c(cc1S(=O)(=O)c1ccccc1)CCc1c-2cnn1-c1ccccc1Cl | 3.95 µM | 11.3 µM | 2.76 µM | – | 10.4 µM | 13 µM | 8.97 µM | 13.3 µM | 10.1 µM | > 20 µM | – | – | – | – | – |
| O=c1[nH]c2c(cc1S(=O)(=O)c1ccccc1)CCc1c-2cnn1-c1ccccc1 | > 20 µM | > 20 µM | > 20 µM | > 20 µM | > 20 µM | > 20 µM | 14.1 µM | > 20 µM | > 20 µM | > 20 µM | 20 µM | > 20 µM | 10.8 µM | 11.5 µM | > 20 µM |
| Cn1c2c(cc(S(=O)(=O)c3ccccc3)c1=O)CCc1c-2cnn1-c1ccc(Cl)cc1 | 3.01 µM | > 20 µM | 2.88 µM | > 20 µM | > 20 µM | > 20 µM | > 20 µM | > 20 µM | 11.1 µM | > 20 µM | – | – | – | – | – |
| O=c1[nH]c2c(ccc3c2cnn3-c2ccc(Cl)cc2)cc1S(=O)(=O)c1ccccc1 | – | – | – | – | – | – | – | – | – | – | > 20 µM | > 20 µM | 1.46 µM | 9.26 µM | > 20 µM |
| COc1ccc(-n2ncc3c2CCc2cc(S(=O)(=O)c4ccccc4)c(OCc4ccccc4)nc2-3)cc1 | > 20 µM | > 20 µM | 9.09 µM | > 20 µM | > 20 µM | > 20 µM | 5.74 µM | > 20 µM | 2.76 µM | > 20 µM | – | – | – | – | – |
